Laboratory results reported in article PMC7017397 (ACS Omega, 2020).

Tests used:
Type in all cases: in vivo, C57BL/6J mice
[1] = Plasma pharmacokinetics after a single 1 mg/kg dose; conditions: for AUC / MRT last / k el: C57BL/6J, mouse, 1 mg/kg
In short: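 Male C57BL/6J mice (10–12 weeks; n = 4 per time point) under i.p. zolazepam 50 mg/kg plus xylazine 12 mg/kg received 1 mg/kg in 5% dextrose (37 °C) by tail-vein i.v., s.c., i.p. or gavage. Terminal cardiac-puncture blood was taken into EDTA at 2.5–90 min. Plasma was spiked with internal standard, acetonitrile-deproteinized and measured by LC–MS/MS. Mean levels were fitted two-compartmentally, with AUC by linear trapezoidal rule.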

[2] = Brain pharmacokinetics after a single 1 mg/kg dose; conditions: for Cmax / MRT last / Tmax / k el: C57BL/6J, mouse, 1 mg/kg; for brain drug targeting efficiency: from zero-infinity predicted AUC values
In short: (§1)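 Anaesthetized (zolazepam/xylazine i.p.) male C57BL/6J mice, n = 4 per time point, were dosed 1 mg/kg by i.v., s.c., i.p. or gavage. At 2.5–90 min, after cardiac blood sampling, they were transcardially perfused with saline. Brain and spinal cord were homogenized in equal weight-volume water, spiked with internal standard, deproteinized 1:3 with cold acetonitrile and quantified by LC–MS/MS. Per-time-point means were fitted with a two-compartment model.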

[3] = Spinal cord pharmacokinetics after a single 1 mg/kg dose; conditions: for Cmax / MRT last / Tmax / k el: C57BL/6J, mouse, 1 mg/kg; for spinal cord drug targeting efficiency: from zero-infinity predicted AUC values
In short: as §1

[4] = brain, i.p. 1 mg/kg single dose
[5] = brain, i.v. 1 mg/kg single dose
[6] = brain, p.o. 1 mg/kg single dose
[7] = brain, s.c. 1 mg/kg single dose
[8] = spinal cord, i.p. 1 mg/kg single dose
[9] = spinal cord, i.v. 1 mg/kg single dose
[10] = spinal cord, p.o. 1 mg/kg single dose
[11] = spinal cord, s.c. 1 mg/kg single dose

CC(=O)N[C@@H](Cc1ccccc1)C(=O)N[C@H]1CCCNC(=O)[C@H](CCCNC(=N)N)NC(=O)[C@H](Cc2c[nH]c3ccccc23)NC(=O)[C@@H](CC2CCCCC2)NC(=O)[C@@H]2CCCN2C1=O [PMX53, Ac-Phe-[Orn-Pro-dCha-Trp-Arg]]
AUC ([1]; ip): 1800 ng·h/mL
MRT last ([1]; ip): 27.4 min
k el ([1]; ip): 0.00114 s⁻¹
AUC ([1]; iv): 2510 ng·h/mL
MRT last ([1]; iv): 13.2 min
k el ([1]; iv): 0.00193 s⁻¹
AUC ([1]; po): 227 ng·h/mL
MRT last ([1]; po): 32.6 min
k el ([1]; po): 0.000711 s⁻¹
AUC ([1]; sc): 2240 ng·h/mL
MRT last ([1]; sc): 38.8 min
k el ([1]; sc): 0.000592 s⁻¹
Alpha (hybrid first-order rate constant, distribution phase) ([1]; i.p. 1 mg/kg single dose): 0.07 min⁻¹
Beta (hybrid first-order rate constant, elimination phase) ([1]; i.p. 1 mg/kg single dose): 0.03 min⁻¹
CLD2_F (apparent total clearance of the drug from plasma after administration) ([1]; i.p. 1 mg/kg single dose): <0.01 µL/min
CL_F (apparent total body clearance of the drug from plasma) ([1]; i.p. 1 mg/kg single dose): 0.16 µL/min
K01 (absorption rate constant) ([1]; i.p. 1 mg/kg single dose): 4.29 h⁻¹
K12 (distribution rate constant) ([1]; i.p. 1 mg/kg single dose): <0.001 h⁻¹
K21 (redistribution rate constant) ([1]; i.p. 1 mg/kg single dose): 2.00 h⁻¹
V1_F (apparent volume of central compartment) ([1]; i.p. 1 mg/kg single dose): <0.01 mL
V2_F (apparent volume of peripheral compartment) ([1]; i.p. 1 mg/kg single dose): <0.01 mL
Alpha (hybrid first-order rate constant, distribution phase) ([1]; i.v. 1 mg/kg single dose): 0.20 min⁻¹
Beta (hybrid first-order rate constant, elimination phase) ([1]; i.v. 1 mg/kg single dose): 0.05 min⁻¹
CLD2_F (apparent total clearance of the drug from plasma after administration) ([1]; i.v. 1 mg/kg single dose): 84.57 µL/min
CL_F (apparent total body clearance of the drug from plasma) ([1]; i.v. 1 mg/kg single dose): 199.16 µL/min
K12 (distribution rate constant) ([1]; i.v. 1 mg/kg single dose): 2.95 h⁻¹
K21 (redistribution rate constant) ([1]; i.v. 1 mg/kg single dose): 4.85 h⁻¹
V1_F (apparent volume of central compartment) ([1]; i.v. 1 mg/kg single dose): 1.72 mL
V2_F (apparent volume of peripheral compartment) ([1]; i.v. 1 mg/kg single dose): 1.05 mL
Alpha (hybrid first-order rate constant, distribution phase) ([1]; p.o. 1 mg/kg single dose): 0.04 min⁻¹
Beta (hybrid first-order rate constant, elimination phase) ([1]; p.o. 1 mg/kg single dose): 0.04 min⁻¹
CLD2_F (apparent total clearance of the drug from plasma after administration) ([1]; p.o. 1 mg/kg single dose): <0.01 µL/min
CL_F (apparent total body clearance of the drug from plasma) ([1]; p.o. 1 mg/kg single dose): 2.01 µL/min
K01 (absorption rate constant) ([1]; p.o. 1 mg/kg single dose): 2.92 h⁻¹
K12 (distribution rate constant) ([1]; p.o. 1 mg/kg single dose): <0.001 h⁻¹
K21 (redistribution rate constant) ([1]; p.o. 1 mg/kg single dose): 2.58 h⁻¹
V1_F (apparent volume of central compartment) ([1]; p.o. 1 mg/kg single dose): 0.05 mL
V2_F (apparent volume of peripheral compartment) ([1]; p.o. 1 mg/kg single dose): <0.01 mL
Alpha (hybrid first-order rate constant, distribution phase) ([1]; s.c. 1 mg/kg single dose): 0.04 min⁻¹
Beta (hybrid first-order rate constant, elimination phase) ([1]; s.c. 1 mg/kg single dose): 0.04 min⁻¹
CLD2_F (apparent total clearance of the drug from plasma after administration) ([1]; s.c. 1 mg/kg single dose): <0.01 µL/min
CL_F (apparent total body clearance of the drug from plasma) ([1]; s.c. 1 mg/kg single dose): 0.11 µL/min
K01 (absorption rate constant) ([1]; s.c. 1 mg/kg single dose): 2.28 h⁻¹
K12 (distribution rate constant) ([1]; s.c. 1 mg/kg single dose): <0.001 h⁻¹
K21 (redistribution rate constant) ([1]; s.c. 1 mg/kg single dose): 2.14 h⁻¹
V1_F (apparent volume of central compartment) ([1]; s.c. 1 mg/kg single dose): <0.01 mL
V2_F (apparent volume of peripheral compartment) ([1]; s.c. 1 mg/kg single dose): <0.01 mL
Cmax ([2]; brain, ip): 48.1 ng/g
MRT last ([2]; brain, ip): 40.8 min
Tmax ([2]; brain, ip): 10.4 min
k el ([2]; brain, ip): 0.0002 s⁻¹
Cmax ([2]; brain, iv): 74.1 ng/g
MRT last ([2]; brain, iv): 42 min
k el ([2]; brain, iv): 0.0001 s⁻¹
Cmax ([2]; brain, po): 77 ng/g
MRT last ([2]; brain, po): 40.8 min
Tmax ([2]; brain, po): 14.9 min
k el ([2]; brain, po): 0.000122 s⁻¹
Cmax ([2]; brain, sc): 120 ng/g
MRT last ([2]; brain, sc): 42 min
Tmax ([2]; brain, sc): 19.9 min
k el ([2]; brain, sc): 0.000189 s⁻¹
Alpha (hybrid first-order rate constant, distribution phase) [2, 4]: 9.22 h⁻¹
Beta (hybrid first-order rate constant, elimination phase) [2, 4]: 0.30 h⁻¹
CLD2_F (apparent total clearance of the drug after administration) [2, 4]: 25.61 ng/(min ng/g)
CL_F (apparent total body clearance of the drug) [2, 4]: 3.77 ng/(min ng/g)
K01 (absorption rate constant) [2, 4]: 9.06 h⁻¹
K12 (distribution rate constant) [2, 4]: 4.92 h⁻¹
K21 (redistribution rate constant) [2, 4]: 3.87 h⁻¹
V1_F (apparent volume of central compartment) [2, 4]: 0.31 μg/(ng/g)
V2_F (apparent volume of peripheral compartment) [2, 4]: 0.40 μg/(ng/g)
Alpha (hybrid first-order rate constant, distribution phase) [2, 5]: 35.52 h⁻¹
Beta (hybrid first-order rate constant, elimination phase) [2, 5]: 0.20 h⁻¹
CLD2_F (apparent total clearance of the drug after administration) [2, 5]: 107.59 ng/(min ng/g)
CL_F (apparent total body clearance of the drug) [2, 5]: 2.43 ng/(min ng/g)
K12 (distribution rate constant) [2, 5]: 15.95 h⁻¹
K21 (redistribution rate constant) [2, 5]: 19.41 h⁻¹
V1_F (apparent volume of central compartment) [2, 5]: 0.40 μg/(ng/g)
V2_F (apparent volume of peripheral compartment) [2, 5]: 0.33 μg/(ng/g)
Vss (apparent volume of distribution at a steady state) [2, 5]: 0.74 μg/(ng/g)
Alpha (hybrid first-order rate constant, distribution phase) [2, 6]: 1.68 h⁻¹
Beta (hybrid first-order rate constant, elimination phase) [2, 6]: 0.26 h⁻¹
CLD2_F (apparent total clearance of the drug after administration) [2, 6]: 2.68 ng/(min ng/g)
CL_F (apparent total body clearance of the drug) [2, 6]: 2.28 ng/(min ng/g)
K01 (absorption rate constant) [2, 6]: 11.20 h⁻¹
K12 (distribution rate constant) [2, 6]: 0.51 h⁻¹
K21 (redistribution rate constant) [2, 6]: 0.99 h⁻¹
V1_F (apparent volume of central compartment) [2, 6]: 0.31 μg/(ng/g)
V2_F (apparent volume of peripheral compartment) [2, 6]: 0.16 μg/(ng/g)
Alpha (hybrid first-order rate constant, distribution phase) [2, 7]: 3.48 h⁻¹
Beta (hybrid first-order rate constant, elimination phase) [2, 7]: 0.41 h⁻¹
CLD2_F (apparent total clearance of the drug after administration) [2, 7]: 2.91 ng/(min ng/g)
CL_F (apparent total body clearance of the drug) [2, 7]: 1.75 ng/(min ng/g)
K01 (absorption rate constant) [2, 7]: 5.81 h⁻¹
K12 (distribution rate constant) [2, 7]: 1.13 h⁻¹
K21 (redistribution rate constant) [2, 7]: 2.07 h⁻¹
V1_F (apparent volume of central compartment) [2, 7]: 0.15 μg/(ng/g)
V2_F (apparent volume of peripheral compartment) [2, 7]: 0.08 μg/(ng/g)
brain drug targeting efficiency ([2]; i.p. 1 mg/kg): 0.71
brain drug targeting efficiency ([2]; p.o. 1 mg/kg): 8.21
brain drug targeting efficiency ([2]; s.c. 1 mg/kg): 1.37
Cmax ([3]; spinal cord, ip): 71.3 ng/g
MRT last ([3]; spinal cord, ip): 37.2 min
Tmax ([3]; spinal cord, ip): 11.9 min
k el ([3]; spinal cord, ip): 0.000242 s⁻¹
Cmax ([3]; spinal cord, iv): 130 ng/g
MRT last ([3]; spinal cord, iv): 41.4 min
k el ([3]; spinal cord, iv): 0.000111 s⁻¹
Cmax ([3]; spinal cord, po): 75.9 ng/g
MRT last ([3]; spinal cord, po): 40.8 min
Tmax ([3]; spinal cord, po): 14.9 min
k el ([3]; spinal cord, po): 0.000122 s⁻¹
Cmax ([3]; spinal cord, sc): 96.6 ng/g
MRT last ([3]; spinal cord, sc): 38.4 min
Tmax ([3]; spinal cord, sc): 23.1 min
k el ([3]; spinal cord, sc): 0.000519 s⁻¹
spinal cord drug targeting efficiency ([3]; i.p. 1 mg/kg): 0.63
spinal cord drug targeting efficiency ([3]; p.o. 1 mg/kg): 4.42
spinal cord drug targeting efficiency ([3]; s.c. 1 mg/kg): 0.77
Alpha (hybrid first-order rate constant, distribution phase) [3, 8]: 0.87 h⁻¹
Beta (hybrid first-order rate constant, elimination phase) [3, 8]: 0.19 h⁻¹
CLD2_F (apparent total clearance of the drug after administration) [3, 8]: 0.01 ng/(min ng/g)
CL_F (apparent total body clearance of the drug) [3, 8]: 5.15 ng/(min ng/g)
K01 (absorption rate constant) [3, 8]: 15.39 h⁻¹
K12 (distribution rate constant) [3, 8]: <0.01 h⁻¹
K21 (redistribution rate constant) [3, 8]: 0.19 h⁻¹
V1_F (apparent volume of central compartment) [3, 8]: 0.35 μg/(ng/g)
V2_F (apparent volume of peripheral compartment) [3, 8]: <0.01 μg/(ng/g)
Alpha (hybrid first-order rate constant, distribution phase) [3, 9]: 26.36 h⁻¹
Beta (hybrid first-order rate constant, elimination phase) [3, 9]: 0.27 h⁻¹
CLD2_F (apparent total clearance of the drug after administration) [3, 9]: 30.58 ng/(min ng/g)
CL_F (apparent total body clearance of the drug) [3, 9]: 1.52 ng/(min ng/g)
K12 (distribution rate constant) [3, 9]: 7.94 h⁻¹
K21 (redistribution rate constant) [3, 9]: 18.30 h⁻¹
V1_F (apparent volume of central compartment) [3, 9]: 0.23 μg/(ng/g)
V2_F (apparent volume of peripheral compartment) [3, 9]: 0.10 μg/(ng/g)
Vss (apparent volume of distribution at a steady state) [3, 9]: 0.33 μg/(ng/g)
Alpha (hybrid first-order rate constant, distribution phase) [3, 10]: 1.69 h⁻¹
Beta (hybrid first-order rate constant, elimination phase) [3, 10]: 0.26 h⁻¹
CLD2_F (apparent total clearance of the drug after administration) [3, 10]: 2.71 ng/(min ng/g)
CL_F (apparent total body clearance of the drug) [3, 10]: 2.33 ng/(min ng/g)
K01 (absorption rate constant) [3, 10]: 11.20 h⁻¹
K12 (distribution rate constant) [3, 10]: 0.51 h⁻¹
K21 (redistribution rate constant) [3, 10]: 1.00 h⁻¹
V1_F (apparent volume of central compartment) [3, 10]: 0.32 μg/(ng/g)
V2_F (apparent volume of peripheral compartment) [3, 10]: 0.16 μg/(ng/g)
Alpha (hybrid first-order rate constant, distribution phase) [3, 11]: 2.66 h⁻¹
Beta (hybrid first-order rate constant, elimination phase) [3, 11]: 0.22 h⁻¹
CLD2_F (apparent total clearance of the drug after administration) [3, 11]: 1.36 ng/(min ng/g)
CL_F (apparent total body clearance of the drug) [3, 11]: 3.68 ng/(min ng/g)
K01 (absorption rate constant) [3, 11]: 2.70 h⁻¹
K12 (distribution rate constant) [3, 11]: 0.69 h⁻¹
K21 (redistribution rate constant) [3, 11]: 0.32 h⁻¹
V1_F (apparent volume of central compartment) [3, 11]: 0.12 μg/(ng/g)
V2_F (apparent volume of peripheral compartment) [3, 11]: 0.26 μg/(ng/g)
